Results as given in ChEMBL document CHEMBL4028907, “Semisynthesis and Biological Evaluation of Xanthone Amphiphilics as Selective, Highly Potent Antifungal Agents to Combat Fungal Resistance” (J Med Chem, 2017).
In brackets after ≈: the same amount, converted by molar mass. Activity calls are given as the source filed them. The rule behind the calls is not given here.

Columns and labels:
Candida albicans [1] = assay: Antifungal activity against drug resistant Candida albicans DF2672R measured after 27 passages by two fold serial dilution method; type: functional
Method in brief: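 Serial passage: cells from duplicate tubes at 0.5× MIC adjusted to ~5×10^3 CFU/mL and used as the inoculum for the next broth microdilution MIC, 24 h at 35 °C. Repeated for 27–30 passages, with biological replicates.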

[2] = Cytotoxicity against human corneal fibroblasts assessed as reduction in cell viability after 4 hrs by LDH assay; type: cell-based; conditions: Corneal fibroblast
Method in brief: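 LDH release assay on human corneal fibroblasts seeded at 10000 cells per well, exposed to a range of compound concentrations up to 100 μM. 1% Triton X-100 served as positive control and 0.5% DMSO as negative control; biological replicates.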

Aspergillus fumigatus = assay: Antifungal activity against Aspergillus fumigatus TCC 90906 after 48 hrs by two fold serial dilution method; type: functional; conditions: TCC 90906, 48 h
Method in brief: (§1)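 Moulds grown on potato dextrose agar, 30 °C, 4 days; inoculum adjusted to about 5×10^3 CFU/mL. Two-fold serial dilutions in RPMI-1640 broth, 100 to 0.78 μg/mL final, mixed with equal volume of cell suspension; incubated 30 °C, 48 h. MIC = lowest concentration inhibiting growth, judged visually and by OD530.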

Candida albicans [3] = assay: Fungicidal activity against drug resistant Candida albicans DF2672R at 1 time MIC after 1 hr by time kill assay relative to control; type: functional
Method in brief: (§2)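 Cells at 10^5–10^6 CFU/mL exposed to 1×, 2×, 4× or 8× MIC at 35 °C. Samples taken at 0.5, 1, 2, 4, 8 and 24 h, serially diluted in PBS and plated on SDA. CFU counted after 24 h at 35 °C; biological replicates.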

Lipid bilayer = assay: Induction of membrane permiablization in calcein loaded DOPC/DOPE/PI large unilamellar vesicles assessed as calcein leakage at 1:8 compound to lipid ratio after 1 to 2 hrs by […] fluorescence assay relative to control
Method in brief: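 LUVs (DOPC/DOPE/PI 2:1:1 with 15 wt % ergosterol, about 100 nm) made by film hydration and extrusion, loaded with 80 mM calcein in HEPES buffer pH 7.4. Free dye removed by G-50 column. Compound added in 0.5% DMF at 50 μM final phospholipid. Emission read at 520 nm (excitation 490 nm); leakage normalized to 1% Triton X-100.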

Aspergillus flavus = assay: Antifungal activity against Aspergillus flavus TCC 204304 after 48 hrs by two fold serial dilution method; type: functional; conditions: TCC 204304, 48 h; method in brief: as §1
Candida albicans [4] = assay: Fungicidal activity against drug resistant Candida albicans DF2672R at 4 times MIC after 1 hr by time kill assay relative to control; type: functional; method in brief: as §2
Candida albicans [5] = assay: Synergistic antifungal activity against drug resistant Candida albicans DF2672R after 24 hrs in presence of amphotericin B by checkerboard assay; type: functional
Method in brief: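 Checkerboard combination of each compound with a second antifungal, following a previously reported procedure. FIC = MIC of A in combination/MIC of A alone + MIC of B in combination/MIC of B alone.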

Candida albicans [6] = assay: Antifungal activity against Candida albicans DF1976R after 24 hrs by two fold serial dilution method; type: functional
Method in brief: (§3)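 Candida grown on Sabouraud dextrose agar at 35 °C for 24 h, adjusted to ~5×10^3 CFU/mL. Two-fold dilutions from 100 to 0.78 μg/mL in Sabouraud dextrose broth, incubated at 35 °C for 24 h. MIC is the lowest concentration inhibiting growth by eye and by OD600. CLSI-based with minor modifications.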

Candida albicans [7] = assay: Antifungal activity against Candida albicans ATCC90028 after 24 hrs by two fold serial dilution method; type: functional; conditions: ATCC90028, 24 h; method in brief: as §3
[8] = Dissociation constant, pKa of compound; type: physicochemical
Klebsiella pneumoniae = assay: Antibacterial activity against Klebsiella pneumoniae DM4299 by two fold serial dilution method; type: functional
Method in brief: (§4)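 Broth microdilution (CLSI, minor modifications) in Sabouraud dextrose, Mueller−Hinton or RPMI 1640 broth; two-fold serial dilutions of compound from stock to final 100 to 0.78 μg/mL. MIC taken as lowest concentration giving no visible growth.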

Pseudomonas aeruginosa = assay: Antibacterial activity against Pseudomonas aeruginosa DM23155 by two fold serial dilution method; type: functional; method in brief: as §4
Fusarium solani = assay: Antifungal activity against Fusarium solani MYA3636 after 48 hrs by two fold serial dilution method; type: functional; conditions: MYA3636, 48 h; method in brief: as §1
[9] = Selectivity index, ratio of IC50 for human corneal fibroblasts to MIC for drug resistant Candida albicans DF2672R

COc1c(OCC(O)CNC(=N)N)cc2oc3cc(OCC(O)CNC(=N)N)c(CC=C(C)C)c(O)c3c(=O)c2c1CC=C(C)C (stereo not given)
Activity (Candida albicans [1]): Active | IC50 [2]: > 100 µM | MIC (Aspergillus fumigatus): 6.25 µg/mL (≈ 9.75 µM) | Activity (Candida albicans [3]): 91% | Activity (Lipid bilayer): 43.8% | MIC (Aspergillus flavus): 6.25 µg/mL (≈ 9.75 µM) | Activity (Candida albicans [4]): 99.9% | fractional inhibitory concentration index (FICI) (Candida albicans [5]): 1.28 | MIC (Candida albicans [6]): 0.78 µg/mL (≈ 1.22 µM) | MIC (Candida albicans [7]): 0.78 µg/mL (≈ 1.22 µM) | pKa [8]: 12.5 | MIC (Klebsiella pneumoniae): 25 to 50 µg/mL (≈ 39 to 78 µM) | MIC (Pseudomonas aeruginosa): 25 to 50 µg/mL (≈ 39 to 78 µM) | MIC (Fusarium solani): 3.13 µg/mL (≈ 4.88 µM) | Selectivity Index [9]: 41 - 82
